# Measured values gathered from unrelated publications.
# Lines come from different studies, so protocols differ.
# Route: oral
SMILES,host,medium,dose,setting,Tmax [h]
CS(=O)(=O)CCC#N,human,plasma,300 mg,"multiple doses, once daily",1
C=CC(=O)N(C)CCOc1c(N)ncnc1-c1cc(F)cc(NC(=O)c2ccc(C3CC3)cc2F)c1C,human,blood,200 mg,"single dose, healthy volunteers",1.25
COc1ccc([C@@H]2CN(C(=O)[C@@H](O)CO)C[C@@]2(C)[C@@H](C)O)cc1OC1CN(c2ccc(C)cn2)C1,human,plasma,5 mg,"single dose, healthy volunteers",1.5
C#C[C@]1(COP(=O)(O)OP(=O)(O)OP(=O)(O)O)O[C@@H](n2cnc3c(N)nc(F)nc32)C[C@@H]1O,human,plasma,200 mg,single dose,6
NS(=O)(=O)NCCNc1nonc1C(=NO)Nc1ccc(F)c(Br)c1,human,plasma,700 mg,"multiple doses, twice daily, steady state, patients",3
CC(C)n1cc(C#N)c2cc(-n3cc(C(=O)O)cn3)ccc21,human,plasma,100 mg,"single dose, fasted, healthy volunteers",3.5
CC(C)(Sc1ccncc1-c1ccc(C#N)c2ccccc12)C(=O)O,male human,plasma,20 mg,"single dose, fed, healthy volunteers",1.25
CCc1nc2c(C)cc(N3CCN(CC(=O)N4CC(O)C4)CC3)cn2c1N(C)c1nc(-c2ccc(F)cc2)c(C#N)s1,human,plasma,600 mg,"single dose, fasted, healthy volunteers",1.8
Cn1cc(-c2ccc(S(=O)(=O)[C@@H]3C[C@@H](C(=O)NC4(C#N)CC4)N(C(=O)C4(C(F)(F)F)CC4)C3)c(C(F)(F)F)c2)cn1,human,plasma,300 mg,"single dose, fasted, healthy volunteers",3.5
C[C@@H](Nc1cc(F)cc(F)c1)c1cc(C(=O)N(C)C)cc2c(=O)cc(N3CCOCC3)oc12,human,plasma,360 mg,"single dose, patients",1.53
CC(C)(O)c1ccccc1-c1ccc2[nH]c(/C=C/c3ccc(C(F)(F)F)cc3)nc2c1,male human,plasma,50 mg,"single dose, fasted",2.9
